# Test results as given in paper PMC6279241 (Science signaling, 2018).
# What was measured:
# 92.1 cells = assay: Block of FR-elicited re-differentiation; type: cell-based, human; conditions: 92.1, 7 days GSK503 and 3 days FR
# PRC2 (Ezh1/2) = assay: Histone H3; type: cell-based, human; conditions: 92.1, 7 days GSK503, immunoblot
# Summary of the method: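 92.1 cells were treated with GSK503 for 7 days, and histones were isolated with a purification kit. Samples ran on 15% SDS-PAGE, were blotted to PVDF, blocked in 5% milk/TBST, and detected with IRDye-coupled secondary antibodies. H3K27me3 densitometry was normalized to total H3 and compared with DMSO control. Three independent experiments.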
smiles,measurement,setting,value
Cc1cc(C)c(CNC(=O)c2cc(-c3ccc(N4CCN(C)CC4)nc3)cc3c2c(C)cn3C(C)C)c(=O)[nH]1 [GSK503],Ability of FR to re-differentiate cells (morphology and pigmentation),92.1 cells,blocked
same,Histone H3(Lys27) trimethylation,PRC2 (Ezh1/2),reduced
